Test results as given in PMC6072051 (MedChemComm, 2017).

What was measured:
M. tuberculosis ICL1 [1] = target: T1, M. tuberculosis ICL1 (Mycobacterium tuberculosis, UniProt P9WKK7); test: 1H NMR assay of ICL1-catalysed turnover of DL-isocitrate; format: biochemical; conditions: for single concentration inhibition of ICL1: 100 μM inhibitor, 190 nM ICL1, 1 mM DL-isocitrate, 5 mM MgCl2
T1 sequence (P9WKK7 1-428): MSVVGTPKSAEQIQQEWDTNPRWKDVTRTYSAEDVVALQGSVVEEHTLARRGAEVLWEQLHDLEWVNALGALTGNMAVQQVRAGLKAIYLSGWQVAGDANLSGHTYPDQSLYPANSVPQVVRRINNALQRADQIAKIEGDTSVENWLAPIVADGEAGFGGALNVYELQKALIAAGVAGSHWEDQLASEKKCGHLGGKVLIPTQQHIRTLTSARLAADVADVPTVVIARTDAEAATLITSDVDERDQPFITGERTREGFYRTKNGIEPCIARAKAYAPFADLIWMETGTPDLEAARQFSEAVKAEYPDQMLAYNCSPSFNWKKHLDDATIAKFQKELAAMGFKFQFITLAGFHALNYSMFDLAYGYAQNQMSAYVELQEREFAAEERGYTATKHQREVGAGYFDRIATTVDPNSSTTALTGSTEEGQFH
How it was run: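 Recombinant ICL1 from E. coli BL21(DE3), purified by His-trap and gel filtration. Reactions in 50 mM Tris-D11 pH 7.5, 90% H2O/10% D2O at 300 K. 1H spectra with excitation-sculpting water suppression every ~1.3 min track the isocitrate decrease and the succinate singlet at 2.3 ppm. Initial rates from 15–20 min; inhibitors at varied concentrations; triplicates; IC50 by 3-parameter sigmoid fit.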

ICL1 = conditions: DL-isocitrate as substrate, LDH assay; cited from earlier work
M. tuberculosis ICL1 [2] = target: T1, M. tuberculosis ICL1; test: 1H NMR ICL1 enzyme kinetics; format: biochemical; conditions: methylisocitrate as substrate, 190 nM ICL1, 5 mM MgCl2

| SMILES | IC50 (M. tuberculosis ICL1 [1]) [µM] | single concentration inhibition of ICL1 (M. tuberculosis ICL1 [1]) | also measured |
| --- | --- | --- | --- |
| CCOC(=O)c1ccc(CC(=O)c2oc3cc(O)ccc3c2C)o1 [Compound 29] | > 100 | significantly inhibited ICL1 | – |
| CCOC(=O)c1cc2cc(CC(=O)c3ccc(O)cc3O)ccc2o1 [Compound 38] | > 100 | significantly inhibited ICL1 | – |
| O=C(O)CC[N+](=O)[O-] [3-Nitropropionate, reference compound] | – | most potent inhibitor | – |
| COC(=O)C=CC(=O)c1ccc(OC)cc1 [Methyl-4-(4-methoxyphenyl)-4-oxobut-2-enoate, reference compound] | – | weakest of the four tested | – |
| O=C(O)CC(C(=O)O)C(O)C(=O)O (racemic) [DL-isocitrate, DL-Isocitrate] | – | – | Km (ICL1): 190 µM; kcat (ICL1): 5.24 s^–1 |
| C[C@](CC(=O)O)(C(=O)O)[C@H](O)C(=O)O [methylisocitrate] | – | – | substrate concentration above which substrate inhibition was observed (M. tuberculosis ICL1 [2]): exceeded 1 mM |
